Data: ChEMBL document CHEMBL1153963, “Phenanthrene-based tylophorine-1 (PBT-1) inhibits lung cancer cell growth through the Akt and NF-kappaB pathways” (J Med Chem, 2009)
Converted amounts (≈) assume the structure as drawn.

Legend:
[1] = Cytotoxicity against human CL1-0 cells assessed as growth inhibition after 48 hrs by MTS assay; assay type: functional, cell-based
In short: (§1)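 Cells seeded in four replicates at 2×10^3 per well in complete RPMI 1640 with drug (0, 0.1, 0.25, 0.5, 0.75 µg/mL in the cell-line panel), 48 h at 37 °C, 5% CO2. Viability read by MTS reagent, absorbance at 490 nm, expressed as percent of untreated control; IC50 taken as concentration giving 50% growth inhibition.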

[2] = tested on: CL1-0; experiment: Effect on BCL2L1 gene expression in human CL1-0 cells assessed as change in gene expression by RT-PCR relative to control; assay type: functional
In short: (§2)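 Real-time quantitative RT-PCR on CL1-0 RNA to validate microarray changes, SYBR Green chemistry with gene-specific primers, GAPDH as internal control; fold change versus untreated control reported as mean ± SD.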

[3] = tested on: CL1-0; experiment: Effect on PPP3CA gene expression in human CL1-0 cells assessed as change in gene expression by RT-PCR relative to control; assay type: functional; in short: as §2
[4] = tested on: CL1-0; experiment: Effect on PDK1 gene expression in human CL1-0 cells assessed as change in gene expression at 0.5 ug/mL after 24 hrs by DNA microarray relative to control; assay type: functional
In short: (§3)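 Total RNA from CL1-0 cells treated 24 h with 0.5 µg/mL drug or untreated; mRNA isolated and run on human DNA microarrays; genes with statistically significant twofold change versus control reported as fold change, mean ± SD.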

[5] = tested on: CL1-0; experiment: Effect on AKT3 gene expression in human CL1-0 cells assessed as change in gene expression by RT-PCR relative to control; assay type: functional; in short: as §2
[6] = tested on: CL1-0; experiment: Effect on PIK3CD gene expression in human CL1-0 cells assessed as change in gene expression by RT-PCR relative to control; assay type: functional; in short: as §2
[7] = tested on: CL1-0; experiment: Effect on IRAK1 gene expression in human CL1-0 cells assessed as change in gene expression at 0.5 ug/mL after 24 hrs by DNA microarray relative to control; assay type: functional; in short: as §3
[8] = tested on: CL1-0; experiment: Effect on AKT3 gene expression in human CL1-0 cells assessed as change in gene expression at 0.5 ug/mL after 24 hrs by DNA microarray relative to control; assay type: functional; in short: as §3
[9] = tested on: CL1-0; experiment: Induction of apoptosis in human CL1-0 cells at 0.75 ug/mL after 24 hrs by propidium iodide and annexin V staining; assay type: functional
In short: (§4)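 CL1-0 cells treated with increasing concentrations for 24 h, resuspended in Annexin-binding buffer, stained with Alexa Fluor 488 Annexin V and PI for 15 min at room temperature, analyzed by flow cytometry; single-stain controls set apoptotic and necrotic windows.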

[10] = tested on: CL1-0; experiment: Effect on NFKB1A gene expression in human CL1-0 cells assessed as change in gene expression at 0.5 ug/mL after 24 hrs by DNA microarray relative to control; assay type: functional; in short: as §3
[11] = tested on: CL1-0; experiment: Effect on TNFRSF10B gene expression in human CL1-0 cells assessed as change in gene expression by RT-PCR relative to control; assay type: functional
In short: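 Microarray hits validated by real-time quantitative RT-PCR with SYBR Green chemistry and gene-specific primers; GAPDH used as internal control; fold change versus untreated control as mean ± SD.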

[12] = tested on: CL1-0; experiment: Effect on CFLAR gene expression in human CL1-0 cells assessed as change in gene expression at 0.5 ug/mL after 24 hrs by DNA microarray relative to control; assay type: functional; in short: as §3
[13] = tested on: NCI-H460; experiment: Cytotoxicity against human H460 cells assessed as growth inhibition after 48 hrs by MTS assay; assay type: functional, cell-based; conditions: NCI-H460, 48 h; in short: as §1
[14] = tested on: PC-9; experiment: Cytotoxicity against human PC9 cells assessed as growth inhibition after 48 hrs by MTS assay; assay type: functional, cell-based; conditions: PC-9, 48 h; in short: as §1
[15] = tested on: CL1-0; experiment: Induction of apoptosis in human CL1-0 cells at 0.5 ug/mL after 24 hrs by propidium iodide and annexin V staining; assay type: functional; in short: as §4
[16] = tested on: CL1-0; experiment: Effect on MAP3K14 gene expression in human CL1-0 cells assessed as change in gene expression by RT-PCR relative to control; assay type: functional; in short: as §2
[17] = tested on: CL1-0; experiment: Effect on CFLAR gene expression in human CL1-0 cells assessed as change in gene expression by RT-PCR relative to control; assay type: functional; in short: as §2
[18] = tested on: CL1-0; experiment: Effect on TNFRSF10B gene expression in human CL1-0 cells assessed as change in gene expression at 0.5 ug/mL after 24 hrs by DNA microarray relative to control; assay type: functional
In short: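 Total RNA extracted from treated or untreated CL1-0 cells, mRNA isolated, hybridized to human DNA microarray; genes scored by statistically significant twofold expression difference versus untreated control; fold change given as mean ± SD.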

[19] = tested on: CL1-0; experiment: Effect on MAP3K14 gene expression in human CL1-0 cells assessed as change in gene expression at 0.5 ug/mL after 24 hrs by DNA microarray relative to control; assay type: functional; in short: as §3
[20] = tested on: CL1-0; experiment: Effect on PIK3CD gene expression in human CL1-0 cells assessed as change in gene expression at 0.5 ug/mL after 24 hrs by DNA microarray relative to control; assay type: functional; in short: as §3
[21] = tested on: CL1-0; experiment: Effect on IRAK1 gene expression in human CL1-0 cells assessed as change in gene expression by RT-PCR relative to control; assay type: functional; in short: as §2
[22] = tested on: CL1-0; experiment: Effect on PRKACA gene expression in human CL1-0 cells assessed as change in gene expression at 0.5 ug/mL after 24 hrs by DNA microarray relative to control; assay type: functional; in short: as §3
[23] = tested on: CL1-0; experiment: Induction of apoptosis in human CL1-0 cells at 0.25 ug/mL after 24 hrs by propidium iodide and annexin V staining; assay type: functional; in short: as §4
[24] = tested on: CL1-0; experiment: Effect on PPP3CA gene expression in human CL1-0 cells assessed as change in gene expression at 0.5 ug/mL after 24 hrs by DNA microarray relative to control; assay type: functional; in short: as §3
[25] = tested on: CL1-0; experiment: Effect on PRKACA gene expression in human CL1-0 cells assessed as change in gene expression by RT-PCR relative to control; assay type: functional; in short: as §2
[26] = tested on: CL1-0; experiment: Effect on NFKB1A gene expression in human CL1-0 cells assessed as change in gene expression by RT-PCR relative to control; assay type: functional; in short: as §2
[27] = tested on: A549; experiment: Cytotoxicity against human A549 cells assessed as growth inhibition after 48 hrs by MTS assay; assay type: functional, cell-based; conditions: A549, 48 h; in short: as §1
[28] = tested on: CL1-0; experiment: Effect on PDK1 gene expression in human CL1-0 cells assessed as change in gene expression by RT-PCR relative to control; assay type: functional; in short: as §2
[29] = tested on: CL1-0; experiment: Effect on BCL2L1 gene expression in human CL1-0 cells assessed as change in gene expression at 0.5 ug/mL after 24 hrs by DNA microarray relative to control; assay type: functional; in short: as §3
[30] = Cytotoxicity against human CL1-5 cells assessed as growth inhibition after 48 hrs by MTS assay; assay type: functional, cell-based; conditions: CL1-5, 48 h; in short: as §1
[31] = Homo sapiens, CL1-0, 48 h, read-out: IC50

Compound: COc1ccc2c(CN3CCN(c4ccc(Cl)cc4)CC3)cc3cc4c(cc3c2c1)OCO4
- IC50 [1, 31]: > 2 mg/L

Compound: COc1ccc2c(CN3CCC(C(=O)O)CC3)cc3cc4c(cc3c2c1)OCO4
- IC50 [1, 31]: > 2 mg/L

Compound: COc1ccc2c(CN3CCC(CCO)CC3)cc3cc4c(cc3c2c1)OCO4
- IC50 [1, 31]: 0.37 mg/L (≈ 0.94 µM)
- IC50 ([1]; cl1-0): Dose-dependent effect

Compound: COc1ccc2c(CN3CCC(CCO)CC3)cc3cc4c(cc3c2c1)OCO4.Cl
- IC50 [1, 31]: 0.46 mg/L
- IC50 ([1]; cl1-0): Dose-dependent effect

Compound: COc1ccc2c(CN3CCC(CO)CC3)cc3cc4c(cc3c2c1)OCO4.Cl
- IC50 [1, 31]: 0.44 mg/L
- IC50 ([1]; cl1-0): Dose-dependent effect

Compound: COc1ccc2c(CN3CCN(c4ccc(O)cc4)CC3)cc3cc4c(cc3c2c1)OCO4
- IC50 [1, 31]: > 2 mg/L

Compound: COc1ccc2c(CN3CCN(CCO)CC3)cc3cc4c(cc3c2c1)OCO4
- IC50 [1, 31]: > 2 mg/L

Compound: COc1ccc2c(CN3CCC(CO)CC3)cc3cc4c(cc3c2c1)OCO4
- fold change (FC) [2]: 1.83
- fold change (FC) [3]: 5.31
- fold change (FC) [4]: 0.26
- fold change (FC) [5]: 1.61
- fold change (FC) [6]: 1.69
- fold change (FC) [7]: 2.1
- fold change (FC) [8]: 0.48
- IC50 [1, 31]: 0.81 mg/L (≈ 2.13 µM)
- IC50 ([1]; cl1-0): Dose-dependent effect
- Activity [9]: 11.03%
- fold change (FC) [10]: 2.23
- fold change (FC) [11]: 1.71
- fold change (FC) [12]: 3.01
- IC50 [13]: 0.2 mg/L (≈ 0.527 µM)
- IC50 [14]: 0.2 mg/L (≈ 0.527 µM)
- Activity [15]: 9.56%
- fold change (FC) [16]: 2.94
- fold change (FC) [17]: 2.8
- fold change (FC) [18]: 2.53
- fold change (FC) [19]: 2.25
- fold change (FC) [20]: 2.03
- fold change (FC) [21]: 2.23
- fold change (FC) [22]: 5.38
- Activity [23]: 5.96%
- fold change (FC) [24]: 2.53
- fold change (FC) [25]: 1.39
- fold change (FC) [26]: 6.8
- IC50 [27]: 0.2 mg/L (≈ 0.527 µM)
- fold change (FC) [28]: 0.56
- fold change (FC) [29]: 2.7
- IC50 [30]: 0.2 mg/L (≈ 0.527 µM)

Compound: COc1ccc2c(CNCCCCCC(=O)O)cc3cc4c(cc3c2c1)OCO4
- IC50 [1, 31]: > 2 mg/L

Compound: COc1ccc2c(CNCCCCCCO)cc3cc4c(cc3c2c1)OCO4
- IC50 [1, 31]: > 2 mg/L
